Assays:
Type in all cases: ADME, organism-based
Plasma [1] = assay: Half life in Sprague-Dawley rat plasma at 5 mg/kg, iv by liquid scintillation counting; set-up: dose 5 mg/kg, route intravenous; conditions: in vivo
Outline: (§1)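 Male Sprague-Dawley rats, single i.v. bolus of [14C]drug. Blood by cardiac puncture from three noncannulated rats killed at each time from 0.25 to 168 h; plasma separated from an aliquot. Radioactivity by liquid scintillation counting. Parameters come from a composite profile of mean values, taking 1 g as equal to 1 ml.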

[2] = Drug level in bile-duct cannulated Sprague-Dawley rat assessed as radioactive drug recovery in carcass at 5 mg/kg, iv after 168 hrs by liquid scintillation counting; set-up: dose 5 mg/kg, route intravenous; conditions: in vivo
Outline: (§2)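 Male Sprague-Dawley rats, single i.v. bolus of [14C]drug. Five bile duct-cannulated rats: bile collected at 0-4, 4-8 and 8-24 h, then every 24 h to 168 h. Three noncannulated rats were killed at 168 h. Urine and feces collected over set intervals; carcass and cage washings taken at sacrifice. Liquid scintillation counting, expressed as percent of dose.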

Plasma [3] = assay: Cmax in human plasma at 100 uCi, iv by liquid scintillation counting; set-up: route intravenous; conditions: in vivo
Outline: (§3)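 Nine healthy men, single i.v. infusion of [14C]drug (planned 100 mg/100 μCi, mean delivered 95 μCi) over 100 min. Heparinized blood sampled from 0 to 18 h, then daily through day 10, plus follow-up. Total radioactivity in plasma and whole blood by liquid scintillation counting, reported as mg equivalents. Noncompartmental analysis; values are means (%CV).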

[4] = Mean residence time in human whole blood at 100 uCi, iv by liquid scintillation counting; conditions: in vivo; outline: as §3
Plasma [5] = assay: Mean residence time in human plasma at 100 uCi, iv by liquid scintillation counting; conditions: in vivo; outline: as §3
Plasma [6] = assay: Half life in human plasma at 100 uCi, iv by liquid scintillation counting; outline: as §3
[7] = Drug level in bile-duct cannulated Sprague-Dawley rat assessed as radioactive drug recovery in bile at 5 mg/kg, iv after 168 hrs by liquid scintillation counting; set-up: dose 5 mg/kg, route intravenous; conditions: in vivo; outline: as §2
[8] = Clearance in human whole blood at 100 uCi, iv by liquid scintillation counting; conditions: in vivo; outline: as §3
Plasma [9] = assay: Cmax in Sprague-Dawley rat plasma at 5 mg/kg, iv by liquid scintillation counting; set-up: dose 5 mg/kg, route intravenous; conditions: in vivo; outline: as §1
[10] = Cmax in Sprague-Dawley rat whole blood at 5 mg/kg, iv by liquid scintillation counting; set-up: dose 5 mg/kg, route intravenous; conditions: in vivo; outline: as §1
Plasma [11] = assay: Tmax in Sprague-Dawley rat plasma at 5 mg/kg, iv by liquid scintillation counting; set-up: dose 5 mg/kg, route intravenous; conditions: in vivo; outline: as §1
[12] = Half life in Sprague-Dawley rat whole blood at 5 mg/kg, iv by liquid scintillation counting; set-up: dose 5 mg/kg, route intravenous; conditions: in vivo; outline: as §1
[13] = Drug level in human assessed as radioactive drug recovery in feces at 100 uCi, iv after 216 hrs by liquid scintillation counting; conditions: in vivo
Outline: (§4)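 Nine healthy men given a single i.v. infusion of [14C]drug. Urine collected predose, at 0-2, 2-4, 4-8 and 8-24 h, then every 24 h to day 10. Feces collected predose and every 24 h to day 10. Radioactivity measured by liquid scintillation counting and totalled as cumulative percent of dose through 216 h.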

Plasma [14] = assay: Tmax in human plasma at 100 uCi, iv by liquid scintillation counting; conditions: in vivo; outline: as §3
[15] = Drug level in bile-duct cannulated Sprague-Dawley rat assessed as radioactive drug recovery in feces at 5 mg/kg, iv after 168 hrs by liquid scintillation counting; set-up: dose 5 mg/kg, route intravenous; conditions: in vivo; outline: as §2
[16] = Volume of distribution at steady state in human whole blood at 100 uCi, iv by liquid scintillation counting; conditions: in vivo
Outline: (§5)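 Healthy adult men (n = 9), single i.v. infusion of [14C]drug over 100 min at 1 mg/min. 100 mg/100 μCi was planned; the mean actually given was 88.3 mg and 95 μCi. Heparinized samples drawn from 0 h through day 10 and at follow-up. Total radioactivity in plasma or whole blood counted by liquid scintillation and expressed as mg equivalents. Noncompartmental analysis, given as mean (%CV).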

[17] = Half life in human whole blood at 100 uCi, iv by liquid scintillation counting; outline: as §3
[18] = Tmax in Sprague-Dawley rat whole blood at 5 mg/kg, iv by liquid scintillation counting; set-up: dose 5 mg/kg, route intravenous; conditions: in vivo; outline: as §1
[19] = Volume of distribution at steady state in Sprague-Dawley rat whole blood at 5 mg/kg, iv by liquid scintillation counting; set-up: dose 5 mg/kg, route intravenous; conditions: in vivo
Outline: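 Male Sprague-Dawley rats, single i.v. bolus of [14C]drug, 5 mg/kg. Blood by cardiac puncture from three non-cannulated rats killed at each time from 0.25 to 168 h. Radioactivity counted by liquid scintillation. Noncompartmental parameters taken from a composite profile of mean values per time point, assuming 1 g blood equals 1 ml.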

[20] = Tmax in human whole blood at 100 uCi, iv by liquid scintillation counting; conditions: in vivo; outline: as §3
[21] = Drug level in noncannulated Sprague-Dawley rat assessed as radioactive drug recovery in feces at 5 mg/kg, iv after 168 hrs by liquid scintillation counting; set-up: dose 5 mg/kg, route intravenous; conditions: in vivo; outline: as §2
Plasma [22] = assay: Volume of distribution at steady state in Sprague-Dawley rat plasma at 5 mg/kg, iv by liquid scintillation counting; set-up: dose 5 mg/kg, route intravenous; conditions: in vivo; outline: as §1
[23] = Drug level in noncannulated Sprague-Dawley rat assessed as radioactive drug recovery in carcass at 5 mg/kg, iv after 168 hrs by liquid scintillation counting; set-up: dose 5 mg/kg, route intravenous; conditions: in vivo; outline: as §2
[24] = Drug level in human assessed as radioactive drug recovery in feces at 100 uCi, iv within 216 hrs by liquid scintillation counting; conditions: in vivo; outline: as §4
Plasma [25] = assay: Clearance in human plasma at 100 uCi, iv by liquid scintillation counting; conditions: in vivo; outline: as §3
Plasma [26] = assay: Volume of distribution at steady state in human plasma at 100 uCi, iv by liquid scintillation counting; conditions: in vivo; outline: as §5
[27] = Drug level in human assessed as radioactive drug recovery in urine at 100 uCi, iv after 216 hrs by liquid scintillation counting; conditions: in vivo; outline: as §4
[28] = Cmax in human whole blood at 100 uCi, iv by liquid scintillation counting; set-up: route intravenous; conditions: in vivo; outline: as §3

## CCCCCOc1ccc(-c2ccc(-c3ccc([14C](=O)N[C@H]4C[C@@H](O)[C@@H](O)NC(=O)[C@@H]5[C@@H](O)[C@@H](C)CN5C(=O)[C@H]([C@H](C)O)NC(=O)[C@H]([C@H](O)[C@@H](O)c5ccc(O)cc5)NC(=O)[C@@H]5C[C@@H](O)CN5C(=O)[C@H]([C@H](C)O)NC4=O)cc3)cc2)cc1 [[14C]-ANIDULAFUNGIN]
Plasma [1]
  t1/2: 52.9 h
[2]
  Drug uptake: 40.4%
Plasma [3]
  Cmax: 3020 ng/mL
[4]
  MRT: 174 h
Plasma [5]
  MRT: 162 h
Plasma [6]
  t1/2: 119 h
[7]
  Drug uptake: 33.9%
[8]
  CL: 0.356 L/h
Plasma [9]
  Cmax: 6.84 ugequiv/ml
[10]
  Cmax: 11.5 ugequiv/ml
Plasma [11]
  Tmax: 0.25 h
[12]
  t1/2: 52.1 h
[13]
  Drug uptake: 29.5%
Plasma [14]
  Tmax: 1.78 h
[15]
  Drug uptake: 17.1%
[16]
  Vdss: 61.6 L
[17]
  t1/2: 139 h
[18]
  Tmax: 0.25 h
[19]
  Vdss: 0.696 L/kg
[20]
  Tmax: 1.75 h
[21]
  Drug uptake: 77.1%
Plasma [22]
  Vdss: 1.056 L/kg
[23]
  Drug uptake: 23.1%
[24]
  Drug uptake: 10%
Plasma [25]
  CL: 0.356 L/h
Plasma [26]
  Vdss: 57.6 L
[27]
  Drug uptake: 0.56%
[28]
  Cmax: 3380 ng/mL

From ChEMBL document CHEMBL1629624, “In vitro and in vivo studies to characterize the clearance mechanism and potential cytochrome P450 interactions of anidulafungin” (Antimicrob Agents Chemother, 2009)
